Data: article PMC9302689 (British Journal of Clinical Pharmacology, 2022)
Marks after values point to notes of the source that are not given here.

How the values were obtained:
healthy male subjects = assay: Serum neuro-endocrine hormones; format: in vivo, human; settings: for Cortisol (ng/ml), LSM CFB / Cortisol (ng/ml), estimate of difference compared to placebo / Prolactin (ng/ml), LSM CFB / Prolactin (ng/ml), estimate of difference compared to placebo: 2 hours post-dose, serum
Summary of the method: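 Serum was sampled pre-dose and at 0.25–36 h after a single dose or placebo in healthy men. Cortisol was measured by validated LC–MS/MS (LLOQ 2.00 ng/mL) and prolactin by time-resolved fluoroimmunoassay (LLOQ 0.260 ng/mL). Values were ln-transformed and analysed by MMRM using the 2-h post-dose data, with baseline as covariate and pooled placebo as reference, then back-transformed.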

α1B‐adrenoceptor = target: T1, α1B‐adrenoceptor (Homo sapiens, UniProt P35368); assay: In vitro binding affinity, α1B-adrenoceptor; settings: read-out: Ki, α1B-adrenoceptor; preclinical in vitro panel
T1 sequence (P35368 1-520): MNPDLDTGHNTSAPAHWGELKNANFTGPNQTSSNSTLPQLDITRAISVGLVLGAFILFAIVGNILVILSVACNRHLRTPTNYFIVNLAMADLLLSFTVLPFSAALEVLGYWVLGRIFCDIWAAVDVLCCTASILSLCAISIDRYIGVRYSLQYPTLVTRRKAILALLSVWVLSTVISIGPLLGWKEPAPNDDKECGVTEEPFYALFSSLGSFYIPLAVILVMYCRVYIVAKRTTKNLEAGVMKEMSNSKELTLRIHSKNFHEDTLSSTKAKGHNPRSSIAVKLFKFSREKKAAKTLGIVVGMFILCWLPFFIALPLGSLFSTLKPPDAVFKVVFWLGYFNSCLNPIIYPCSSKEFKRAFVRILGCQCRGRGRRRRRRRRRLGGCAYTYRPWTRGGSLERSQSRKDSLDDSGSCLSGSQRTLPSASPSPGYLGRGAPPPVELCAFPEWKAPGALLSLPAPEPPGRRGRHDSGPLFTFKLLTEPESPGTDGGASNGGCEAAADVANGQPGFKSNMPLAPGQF

## CN1CCC23CCCCC2C1Cc1ccc(C(N)=O)cc13 (stereo not drawn) [ALKS 7119, (9α, 13α)‐17‐methylmorphinan‐3‐carboxamide]
Healthy male subjects; 3 mg single oral dose
  Cortisol (ng/ml), LSM CFB: −22.9 % change
  Cortisol (ng/ml), estimate of difference compared to placebo: −3.6 (−31.1, 34.9) P = .83 % change
  Prolactin (ng/ml), LSM CFB: −3.6 % change
  Prolactin (ng/ml), estimate of difference compared to placebo: −3.2 (−26.9; 28.3) P = .82 % change
Healthy male subjects; 10 mg single oral dose
  Cortisol (ng/ml), LSM CFB: 8.9 % change
  Cortisol (ng/ml), estimate of difference compared to placebo: −31.8 (−51.3; −4.5) P = .03 ^* % change
  Prolactin (ng/ml), LSM CFB: −15.3 % change
  Prolactin (ng/ml), estimate of difference compared to placebo: 10.1 (−16.9; 45.9) P = .50 % change
Healthy male subjects; 25 mg single oral dose
  Cortisol (ng/ml), LSM CFB: −20.8 % change
  Cortisol (ng/ml), estimate of difference compared to placebo: −6.2 (−32.9; 31.3) P = .71 % change
  Prolactin (ng/ml), LSM CFB: 8.0 % change
  Prolactin (ng/ml), estimate of difference compared to placebo: −13.6 (−34.8; 14.5) P = .31 % change
Healthy male subjects; 50 mg single oral dose
  Cortisol (ng/ml), LSM CFB: 12.7 % change
  Prolactin (ng/ml), LSM CFB: 66.0 % change
Healthy male subjects; 75 mg single oral dose
  Cortisol (ng/ml), LSM CFB: 36.5 % change
  Cortisol (ng/ml), estimate of difference compared to placebo: −45.5 (−61.1; −23.8) P < .01 ^* % change
  Prolactin (ng/ml), LSM CFB: 63.4 % change
  Prolactin (ng/ml), estimate of difference compared to placebo: −42.9 (−56.9; −24.3) P < .01 ^* % change
Healthy male subjects; 100 mg single oral dose
  Cortisol (ng/ml), LSM CFB: 70.3 % change
  Cortisol (ng/ml), estimate of difference compared to placebo: −56.4 (−68.8; −38.9) P < .01 ^* % change
  Prolactin (ng/ml), LSM CFB: 72.0 % change
  Prolactin (ng/ml), estimate of difference compared to placebo: −45.8 (−59.1; −28.1) P < .01 ^* % change
Healthy male subjects; 125 mg single oral dose
  Cortisol (ng/ml), LSM CFB: 52.6 % change
  Cortisol (ng/ml), estimate of difference compared to placebo: −51.3 (−65.2; −31.8) P < .01 ^* % change
  Prolactin (ng/ml), LSM CFB: 28.0 % change
  Prolactin (ng/ml), estimate of difference compared to placebo: −27.1 (−45.1; −3.3) P = .03 ^* % change
Healthy male subjects; 150 mg single oral dose
  Cortisol (ng/ml), LSM CFB: 84.4 % change
  Cortisol (ng/ml), estimate of difference compared to placebo: −59.7 (−71.2; −43.6) P < .01 ^* % change
  Prolactin (ng/ml), LSM CFB: 106.9 % change
  Prolactin (ng/ml), estimate of difference compared to placebo: −54.9 (−66.0; −40.2) P < .01 ^* % change
Healthy male subjects; 175 mg single oral dose
  Cortisol (ng/ml), LSM CFB: 53.6 % change
  Cortisol (ng/ml), estimate of difference compared to placebo: −51.6 (−65.4; −32.3) P < .01 ^* % change
  Prolactin (ng/ml), LSM CFB: 81.7 % change
  Prolactin (ng/ml), estimate of difference compared to placebo: −48.7 (−61.3; −32.0) P < .01 ^* % change
Healthy male subjects; 200 mg single oral dose
  Cortisol (ng/ml), LSM CFB: 64.7 % change
  Cortisol (ng/ml), estimate of difference compared to placebo: −54.9 (−67.8; −36.9) P < .01 ^* % change
  Prolactin (ng/ml), LSM CFB: 111.3 % change
  Prolactin (ng/ml), estimate of difference compared to placebo: −55.8 (−66.7; −41.5) P < .01 ^* % change
Healthy male subjects; from dose levels ≥50 mg
  Serum cortisol, increase vs placebo (estimate of difference): 51.7 % change
  Serum prolactin, increase vs placebo (estimate of difference): 77.9 % change
α1B‐adrenoceptor
  Ki: 1800 nM
